# Experimental data from paper PMC7613447 (Bioorganic & medicinal chemistry, 2022).
# Where a SMILES comes first, the peptide text is derived from it. [ ]: non-standard residue; d: D form. 1Nal = N[C@@H](Cc1cccc2ccccc12)C(=O)O; 2Nal = N[C@@H](Cc1ccc2ccccc2c1)C(=O)O
# Legend:
# PP1 = PP1 (Homo sapiens, UniProt P62136); test: ALPHA assay, competition with Biotin-PDP2 for the RVxF binding site of His-PP1
# Outline: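 Competition binding with 200 nM His-PP1 and 67 nM biotin-PDP2 in 50 mM Tris-Cl pH 7.5, 150 mM NaCl, 0.05% Tween 20, 1 mM MnCl₂, 0.1% BSA. Serial dilutions of test compound were added for 60 min at rt. Streptavidin-donor and anti-His-acceptor beads (5 μg/ml final) were then added for 90 min at rt in the dark. Excitation was 680 nm, emission 570 nm. The non-specific control used 22 nM GST(His-biotin).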
# PP1 and Inhibitor 2 = PP1 and Inhibitor 2 (Homo sapiens, UniProt P62136); test: Disruption of the interaction between PP1 and Inhibitor 2; format: biochemical; conditions: for EC50 of the disruption of the interaction between PP1 and Inhibitor 2: starting at 50% inhibition of PP1 with I2, DiFMUP as substrate; for activity in disrupting PP1:I2 (in words): in vitro, Table 1 conditions; for PP1 activity reached (efficacy): maximum of dose-response, around 50% starting inhibition (Supp. Fig. 2E, F)
# Chain of PP1 and Inhibitor 2 (P62136 whole entry): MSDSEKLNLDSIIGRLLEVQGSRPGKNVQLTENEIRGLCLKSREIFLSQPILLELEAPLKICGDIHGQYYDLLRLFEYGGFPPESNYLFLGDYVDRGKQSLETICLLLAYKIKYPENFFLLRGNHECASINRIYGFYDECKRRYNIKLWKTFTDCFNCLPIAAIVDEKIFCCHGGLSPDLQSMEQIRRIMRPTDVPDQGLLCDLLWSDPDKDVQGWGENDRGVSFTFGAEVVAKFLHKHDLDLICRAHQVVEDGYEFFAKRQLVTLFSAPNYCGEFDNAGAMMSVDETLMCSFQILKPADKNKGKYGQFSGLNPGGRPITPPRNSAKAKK
# HeLa cells = test: Calcium release assay, Fluo-4 imaging in intact HeLa cells; format: cell-based; conditions: Fluo-4, Ca^2+-containing imaging buffer
# Outline: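 HeLa Kyoto cells were grown in low-glucose DMEM with 10% FBS, penicillin/streptomycin and L-glutamine at 37 °C, 5% CO₂, then seeded in chamber slides the day before imaging (~80% confluent). Cells were loaded with 0.5 μM Fluo-4 in HEPES pH 7.4 imaging buffer containing 1.2 mM CaCl₂ for 30 min at rt, then washed. Confocal imaging used ex 488/em 516 nm: 2 min baseline, then 30 min after compound addition. Buffer and a PP1-disrupting peptide served as controls. Responding cells were counted.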
# PP1 by I2 = conditions: starting inhibition of PP1 by I2 of 50%; cited from earlier work
# Chain of PP1 (P62136 whole entry): as above
compound,measurement,setting,value
"CC(C)[C@H](NC(=O)[C@@H](N)CCCNC(=N)N)C(=O)N[C@H](C(=O)N[C@@H](Cc1ccccc1)C(=O)O)[C@@H](C)O [Compound 1, RVTF] (H-RVTF-OH)",IC50,PP1,124 µM
"CC[C@H](C)[C@H](NC(=O)[C@@H](N)CCCNC(=N)N)C(=O)N[C@H](C(=O)N[C@@H](Cc1ccccc1)C(=O)O)[C@@H](C)O [Compound 3, RITF] (H-RITF-OH)",EC50 of the disruption of the interaction between PP1 and Inhibitor 2,PP1 and Inhibitor 2,Slightly active at 500 μM
"CC(C)C[C@H](NC(=O)[C@@H](N)CCCNC(=N)N)C(=O)N[C@H](C(=O)N[C@@H](Cc1ccccc1)C(=O)O)[C@@H](C)O [Compound 4, RLTF] (H-RLTF-OH)",EC50 of the disruption of the interaction between PP1 and Inhibitor 2,PP1 and Inhibitor 2,Slightly active at 500 μM
"CC(C)[C@H](NC(=O)[C@@H](N)CCCNC(=N)N)C(=O)NCC(=O)N[C@@H](Cc1ccccc1)C(=O)O [Compound 6, RVGF] (H-RVGF-OH)",EC50 of the disruption of the interaction between PP1 and Inhibitor 2,PP1 and Inhibitor 2,Slightly active at 500 μM
"CC(C)[C@H](NC(=O)[C@@H](NC(=O)[C@@H](N)CCCNC(=N)N)C(C)C)C(=O)N[C@@H](Cc1ccccc1)C(=O)O [Compound 7, RVVF] (H-RVVF-OH)",EC50 of the disruption of the interaction between PP1 and Inhibitor 2,PP1 and Inhibitor 2,Slightly active at 500 μM
"CC(C)[C@H](NC(=O)[C@@H](N)CCCNC(=N)N)C(=O)N[C@@H](CCC(=O)O)C(=O)N[C@@H](Cc1ccccc1)C(=O)O [Compound 13, RVEF] (H-RVEF-OH)",EC50 of the disruption of the interaction between PP1 and Inhibitor 2,PP1 and Inhibitor 2,Slightly active at 500 μM
"CC(C)[C@H](NC(=O)[C@@H](NC(=O)[C@@H](N)Cc1ccccc1)[C@@H](C)O)C(=O)N[C@@H](CCCNC(=N)N)C(=O)O [Compound 25, FTVR] (H-FTVR-OH)",activity in disrupting PP1:I2 (in words),PP1 and Inhibitor 2,inactive
"CC(C)[C@@H](NC(=O)[C@@H](Cc1c[nH]cn1)NC(=O)[C@H](N)Cc1ccccc1)C(=O)N[C@H](CCCNC(=N)N)C(=O)O [Compound 27, dFdHdVdR]",EC50 of the disruption of the interaction between PP1 and Inhibitor 2,PP1 and Inhibitor 2,Slightly active at 500 μM
"CC(=O)N[C@@H](CCCNC(=N)N)C(=O)N[C@H](C(=O)N[C@H](C(=O)N[C@@H](Cc1ccccc1)C(=O)O)[C@@H](C)O)C(C)C [Compound 28, Ac-RVTF] (Ac-RVTF-OH)",activity in disrupting PP1:I2 (in words),PP1 and Inhibitor 2,inactive
"CC(C)[C@H](NC(=O)[C@H](CCCNC(=N)N)NC(=O)[C@@H](N)CCCCN)C(=O)N[C@@H](Cc1c[nH]cn1)C(=O)N[C@@H](Cc1cccc2ccccc12)C(N)=O [Compound 48, KRVH-(1-NaI)-NH2] (H-KRVH[1Nal]-NH2)",PP1 activity reached (efficacy),PP1 and Inhibitor 2,around 80%
"CC(C)[C@H](NC(=O)[C@H](CCCNC(=N)N)NC(=O)[C@@H](N)CCCCN)C(=O)N[C@@H](Cc1c[nH]cn1)C(=O)N[C@@H](Cc1ccc2ccccc2c1)C(N)=O [Compound 49, KRVH-(2-NaI)-NH2] (H-KRVH[2Nal]-NH2)",PP1 activity reached (efficacy),PP1 and Inhibitor 2,around 80%
"Ac-KRVHF-NH2 [Compound 34, Ac-KRVHF-NH2]",calcium spiking in living HeLa cells (in words),HeLa cells,inactive
RKIQFT,EC50,PP1 by I2,54 µM
